Key:
[1] = target: T1, Adenosine receptor A1 (Bos taurus, UniProt P28190); experiment: Displacement of [3H]CHA from adenosine A1 receptors was determined in bovine cortical membranes; type: cell membranes
T1 sequence (P28190 whole entry): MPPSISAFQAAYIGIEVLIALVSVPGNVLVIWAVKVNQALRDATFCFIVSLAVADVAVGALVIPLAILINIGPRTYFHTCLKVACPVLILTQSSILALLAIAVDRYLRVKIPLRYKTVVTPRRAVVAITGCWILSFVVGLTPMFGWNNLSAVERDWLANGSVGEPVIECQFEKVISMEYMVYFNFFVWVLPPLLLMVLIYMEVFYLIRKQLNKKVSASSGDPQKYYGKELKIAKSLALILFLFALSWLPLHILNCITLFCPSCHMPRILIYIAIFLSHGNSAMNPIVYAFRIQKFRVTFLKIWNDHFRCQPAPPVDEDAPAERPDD
Method in brief: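 A1 affinity measured by displacement of [3H]CHA (31 Ci/mmol) from bovine cortical membranes. Compounds in DMSO, final ≤2%. At least six concentrations spanning 3 orders of magnitude were used. Ki is the mean ± SEM of four separate assays, each run in triplicate.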

[2] = target: Adenosine receptor A2a (Bos taurus); experiment: Displacement of [3H]-CGS- 21680 from adenosine A2a receptor of bovine striatal membrane
[3] = target: T2, Adenosine receptor A1 (Bos taurus) (UniProt P28190); experiment: Displacement of [3H]CHA from adenosine A1 receptor in bovine cortical membrane at 10 uM; type: cell membranes
T2 sequence (whole entry): T1 sequence (P28190 whole entry)
Method in brief: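 Competition against [3H]CHA (31 Ci/mmol) for A1 sites in bovine cortical membranes. Compounds dissolved in DMSO, final DMSO ≤2%.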

[4] = test system: Adenosine receptor A2a (Bos taurus); experiment: Displacement of [3H]-CGS- 21680 from adenosine A2a receptor in bovine striatal membrane at 10 uM.; details: Striatum
[5] = target: T1, Adenosine receptor A1; experiment: Intrinsic activity towards Adenosine A1 receptor as displacement of [3H]DPCPX from bovine cortical membranes without GTP
Method in brief: (§1)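 A1 binding in bovine cortical membranes with [3H]DPCPX as radioligand. Run with 1 mM GTP and without GTP, and the GTP shift was taken from comparing the two conditions. Compounds in DMSO, final ≤2%.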

[6] = target: T1, Adenosine receptor A1; experiment: Intrinsic activity towards Adenosine A1 receptor as displacement of [3H]DPCPX from bovine cortical membranes with 1 mM GTP; method in brief: as §1
[7] = target: T1, Adenosine receptor A1; experiment: Intrinsic activity towards Adenosine A1 receptor using [3H]DPCPX from bovine cortical membranes without GTP; method in brief: as §1
[8] = target: T2, Adenosine receptor A1 (Bos taurus); experiment: GTP shift for Adenosine A1 receptor; type: functional; method in brief: as §1
[9] = test system: Adenosine receptor A3 (Bos taurus); experiment: Displacement of [125 I]AB-MECA from adenosine A3 receptor in bovine cortical membranes at 1 uM

Row | Structure (SMILES) | Ki [1] [µM] | inhibition [4] [%] | also measured
1 | Oc1c(-c2cccs2)nnc2nc3ccccc3n12 | 0.293 | – | –
2 | Oc1c(-c2ccsc2)nnc2nc3ccccc3n12 | 0.119 | – | Ki [2]: 5 µM
3 | Cn1c2ccccc2n2c(=O)cnnc12 | – | 8 | inhibition [3]: 0%
4 | Cc1nnc2n(C)c3ccccc3n2c1=O | – | 0 | inhibition [3]: 46%
5 | C[C@H](Cc1ccccc1)Nc1ncnc2c1ncn2[C@@H]1O[C@H](CO)[C@@H](O)[C@H]1O [(R)-PIA] | – | – | Ki [5]: 0.0042 µM; Ki [6]: 0.0199 µM
6 | Oc1c(-c2ccc(Cl)cc2)nnc2nc3ccccc3n12 | – | 8 | inhibition [3]: 44%
7 | Oc1c(-c2ccccc2)nnc2nc3ccccc3n12 | 0.085 | – | Ki [6]: 0.197 µM; Ki [7]: 0.141 µM
8 | Oc1ccc(-c2nnc3nc4ccccc4n3c2O)cc1 | 0.249 | – | –
9 | Cn1c2ccccc2n2c(=O)c(-c3ccsc3)nnc12 | 0.078 | 55 | –
10 | Oc1cnnc2nc3ccccc3n12 | – | 0 | inhibition [3]: 34%
11 | COc1ccc(-c2nnc3nc4ccccc4n3c2O)cc1OC | 1.78 | 35 | –
12 | Cn1c2ccccc2n2c(=O)c(-c3ccc(O)c(O)c3)nnc12 | 0.459 | – | –
13 | Cc1nnc2nc3ccccc3n2c1O | 3.9 | 39 | –
14 | COc1ccc(-c2nnc3n(C)c4ccccc4n3c2=O)cc1OC | – | 18 | inhibition [3]: 24%
15 | Oc1ccc(-c2nnc3nc4ccccc4n3c2O)cc1O | 0.47 | – | Ki [2]: 3.5 µM
16 | Oc1c(-c2ccco2)nnc2nc3ccccc3n12 | 0.261 | – | –
17 | COc1ccc(-c2nnc3nc4ccccc4n3c2O)cc1 | – | 16 | inhibition [3]: 30%

Further lines, with some results ahead:

Row | Ki [1] [µM] | inhibition [4] [%] | Structure (SMILES) | also measured
18 | 0.344 | – | O=c1c(-c2ccc(O)cc2)nnc2n(Cc3ccccc3)c3ccccc3n12 | –
19 | 0.446 | 60 | O=c1c(-c2ccsc2)nnc2n(Cc3ccccc3)c3ccccc3n12 | –
20 | 0.274 | – | O=c1c(-c2ccccc2)nnc2n(Cc3ccccc3)c3ccccc3n12 | Ki [5]: 0.24 µM; Ki [6]: 0.184 µM
21 | 0.99 | – | O=c1c(-c2ccco2)nnc2n(Cc3ccccc3)c3ccccc3n12 | Ki [2]: 1.24 µM
22 | – | 0 | Cn1c2ccccc2n2c(=O)c(-c3ccc(Cl)cc3)nnc12 | inhibition [3]: 66%
23 | 0.063 | 25 | Cn1c2ccccc2n2c(=O)c(-c3ccccc3)nnc12 | Ki [5]: 0.0931 µM; Ki [6]: 0.119 µM; GTP shift [8]: 1.3; inhibition [9]: 0%
24 | 0.315 | – | O=c1c(-c2ccco2)nnc2n(-c3ccccc3)c3ccccc3n12 | –
25 | 0.206 | 43 | Cn1c2ccccc2n2c(=O)c(-c3ccc(O)cc3)nnc12 | –
26 | 0.813 | – | Cn1c2ccccc2n2c(=O)c(-c3ccco3)nnc12 | Ki [2]: 6.3 µM
27 | 0.018 | – | O=c1c(-c2ccccc2)nnc2n(-c3ccccc3)c3ccccc3n12 | Ki [5]: 0.0247 µM; Ki [6]: 0.025 µM
28 | 2.05 | 7 | COc1ccc(-c2nnc3n(C)c4ccccc4n3c2=O)cc1 | –
29 | 0.233 | 19 | Cn1c2ccccc2n2c(=O)c(-c3cccs3)nnc12 | –

From ChEMBL document CHEMBL1134334, “3-Aryl[1,2,4]triazino[4,3-a]benzimidazol-4(10H)-ones: a new class of selective A1 adenosine receptor antagonists” (J Med Chem, 2001)
